ChEMBL document CHEMBL1124920, “cis-diamineplatinum (II) complexes containing phosphono carboxylate ligands as antitumor agents” (J Med Chem, 1990)

Experiments:
Mus musculus [1] = test: Antitumor activity against CFW mice bearing Sarcoma 180 ascites (S180a) following i.p. administration.; type: functional, organism-based
In short: (§1)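 Female CFW mice (18-25 g) were implanted ip with 2 × 10^6 Sarcoma 180 ascites cells on day 0. Compound was given ip in 0.5 mL water on day 1, with six mice per dose. The run lasted twice the control MST, and survivors were counted as dying then. Activity is % ILS of MST; >50% counts as active, and the maximum is 100%.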

L1210 [2] = test: Antitumor activity (ip) against CDF1 mice bearing Leukemia L1210 cells; type: functional, organism-based; conditions: Mus musculus
In short: (§2)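 Female CDF1 mice (16-22 g) received 1 × 10^6 L1210 cells ip in 0.5 mL […] on day 0. Test compound was given in 0.5 mL water on day 1, with six mice per dose. The study ended at 3× the control mean survival time (MST), and survivors were scored as dying that day. ILS is the % increase in MST over controls; >25% counts as active, and the maximum possible is 200%.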

Mus musculus [3] = species on record: Mus musculus; test: Optimal dose in Sarcoma inoculated CFW mice.; type: functional, organism-based; in short: as §1
L1210 [4] = test: Antitumor activity (ip) against CDF1 mice bearing Leukemia L1210 cells in 6 mice; type: functional, organism-based; conditions: Mus musculus
In short: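 Female CDF1 mice (16-22 g) inoculated ip with 1 × 10^6 L1210 cells in 0.5 mL […] on day 0. Compound given day 1 in 0.5 mL water, six mice per dose. Vehicle controls and cisplatin 8 mg/kg positive controls included. Run to 3× control MST, survivors scored as dying then. Read-out %ILS of MST; >25% active, maximum 200%.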

L1210 [5] = test: Optimal dose of the compound measured in mg/kg against CDF1 mice bearing L1210 leukemia cells.; type: functional, organism-based; conditions: Mus musculus; in short: as §2
Mus musculus [6] = test: Number of surviving CFW mice bearing Sarcoma 180 ascites (S180a) (6 mice treated i.p.); type: functional, organism-based
In short: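 Female CFW mice (18-25 g) implanted ip with 2 × 10^6 S180 ascites cells on day 0. Compound given ip in 0.5 mL water on day 1, adjusted to pH 7, six mice per dose. Vehicle and cisplatin control groups included. Run to twice control MST, survivors counted as dying that day. Read-out %ILS of MST; >50% active, maximum 100%.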

M5076 [7] = test: Optimum dose measured in mg/kg; type: functional, organism-based
M5076 [8] = test: Relative median time for tumors to reach 1 g in drug-treated groups and the control group (T-C in days); type: functional
In short: (§3)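 BDF1 mice of either sex (6-10 weeks) were implanted sc on day 0 with ~25 mg M5076 tumor fragments. Dosing was iv on days 5, 9, 13 and 17, with doses given per injection, in groups of eight. Study ended on day 75. Read-outs were % ILS of MST and T-C, the difference in median days for tumors to reach 1 g. Active means ILS ≥25% or T-C >13 days.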

M5076 [9] = test: Antitumor activity of the best % ILS of platinum-phospono carboxylate complex against subcutaneously implanted M5076 reticulum cell sarcoma; type: functional; in short: as §3

| Sequence | ILS (Mus musculus [1]) | ILS (L1210 [2]) | DOSE (Mus musculus [3]) | Survivors (L1210 [4]) | DOSE (L1210 [5]) | Survivors (Mus musculus [6]) | DOSE (M5076 [7]) | T-C (M5076 [8]) | ILS (M5076 [9]) |
| --- | --- | --- | --- | --- | --- | --- | --- | --- | --- |
| CARBOPLATIN | 95% | 90% | 120 mg/kg | 0 | 80 mg/kg | 4 |  |  |  |
| CISPLATIN | 81% | 87% | 8 mg/kg | 0 | 8 mg/kg | 3 | 5 | 25 | 28% |
